GRIN3A LBD mod – NR3A (human) ligand-binding domain modulation; Tm shift relative to glycine control, % at 25 µM; NR3A LBD differential scanning fluorimetry, Tm shift; 0% = protein alone, 100% = glycine-bound protein; hit rate 2.5% among 340,000;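 active means melting temperature shift of at least 10% of the positive control shift, at one fixed dose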
EBI2 block – blocks human EBI2 receptor beta-arrestin signaling | P32249 | EBI2 beta-arrestin recruitment, luminescence, 7a,25-OHC stimulated | inhibition, % at 5 µM | hit rate 0.81% among 360,000 | AID 651636; in the data active means inhibition above about 38%;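 further: enzyme fragment complementation signal reports receptor beta-arrestin coupling in cells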
Target sequence (P32249 whole entry, looked up, the tested form may be a part): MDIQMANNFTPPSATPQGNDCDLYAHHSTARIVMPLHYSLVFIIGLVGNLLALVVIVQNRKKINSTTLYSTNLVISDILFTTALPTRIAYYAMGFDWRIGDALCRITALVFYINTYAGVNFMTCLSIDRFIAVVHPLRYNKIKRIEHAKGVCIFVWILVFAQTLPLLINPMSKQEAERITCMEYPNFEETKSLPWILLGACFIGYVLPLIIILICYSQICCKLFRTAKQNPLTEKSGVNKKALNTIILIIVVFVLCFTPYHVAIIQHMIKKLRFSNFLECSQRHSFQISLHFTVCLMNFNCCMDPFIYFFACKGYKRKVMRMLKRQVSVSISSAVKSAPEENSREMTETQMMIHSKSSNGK
SENP1 FRET inh – blocks the human SENP1 SUMO protease catalytic domain; Q9P0U3; recombinant SENP1 catalytic domain, CyPet-SUMO1-YPet FRET cleavage; inhibition, % at 10 µM; hit rate 0.21% among 360,000; AID 624204;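 active means inhibition at least 30% at 10 µM, raw YFP signal under a set limit, fluorescence ratio 0.5 to 1.5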
Target sequence (Q9P0U3 419-644 limits assumed): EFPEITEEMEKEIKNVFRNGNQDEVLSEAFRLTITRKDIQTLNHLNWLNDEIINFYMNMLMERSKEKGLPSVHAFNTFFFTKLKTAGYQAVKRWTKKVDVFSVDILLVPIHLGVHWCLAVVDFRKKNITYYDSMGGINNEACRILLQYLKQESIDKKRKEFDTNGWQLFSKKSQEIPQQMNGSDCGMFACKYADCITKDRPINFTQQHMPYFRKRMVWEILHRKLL
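Controls: no-enzyme wells low, DMSO-plus-enzyme wells high control. Test system: human recombinant His6-tagged SENP1 catalytic domain enzyme. Reagent: SFCypet-SUMO1-SFYpet FRET protein substrate, 25 nM final. Doses: one dose per compound, 10 µM, 0.5% DMSO. Detection: FRET, CFP and YFP emission. Timing: 50 min reaction at room temperature.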
MPTP inh – permeability transition pore inhibition. hit rate 1.4% among 360,000. isolated mouse mitochondria, Ca2+ swelling absorbance, 30 min. inhibition, % at 10 µM. AID 602449;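 active means inhibition of 50% or more, scaled per plate between neutral and stimulator controls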
EBI2 antag conf – confirmation of human EBI2 receptor antagonists | hit rate 29% among 2,400 | shares compounds with EBI2 block | EBI2 beta-arrestin luminescence, 7a,25-OHC antagonism | inhibition, % at 5 µM;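 active means inhibition of at least 50%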
EBI2 ag – counter-screen for EBI2 antagonists: EBI2 agonist activity | shares compounds with EBI2 block | EBI2-expressing cells, agonist mode, luminescence, 60 min; 0% vehicle, 100% 7α,25-dihydroxycholesterol control | activation, % at 5 µM | 2,400 tested, under 10 active | AID 652000;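 active means activation of at least 50%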
bGal cs – beta-galactosidase inhibition counter-screen | shares compounds with EBI2 block | purified beta-galactosidase, luminescent Galacton Star, 15 min | inhibition, % at 5 µM | hit rate 1% among 2,400;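 active means replicate-average signal at least 3 plate SD below neutral wells, shown as high inhibition, flagging enzyme-inhibiting false positives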;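 further: higher means stronger loss of beta-gal luminescence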
Large screens that a line does not name were inactive (follow-up assays come after a bar, where shown). In the library only some 4.4% were active in any assay of this set; here they are far more common.

COc1ccc(NC(=O)CN(C)C(=O)c2ccc3c(c2)CC(c2ccccc2)OC3=O)cc1 (centres undefined)	EBI2 block 49 (no result: GRIN3A LBD mod) | EBI2 antag conf inactive | EBI2 ag inactive | bGal cs inactive
N#Cc1cc2c(nc1SCC(=O)Nc1sc3c(c1C#N)CCC3)CCCCCC2	EBI2 block 47 | EBI2 antag conf inactive | EBI2 ag inactive | bGal cs inactive
Cc1ccc(NCCc2ccc(C)nc2)cc1	EBI2 block 47 | EBI2 antag conf inactive | EBI2 ag inactive | bGal cs inactive
CC(=O)Nc1cc(-c2ccccc2Cl)cn2c(-c3ccc(S(C)(=O)=O)cc3)cnc12	EBI2 block 55 (no result: GRIN3A LBD mod) | EBI2 antag conf inactive | EBI2 ag inactive | bGal cs inactive
CCOC(=O)C(Oc1ccc2c(-c3ccc(OC)cc3)cc(=O)oc2c1C)c1ccccc1 (centres undefined)	EBI2 block 36 | EBI2 antag conf inactive | EBI2 ag inactive | bGal cs inactive
Cc1ccc(NCCNc2ccc(C)cc2)cc1	EBI2 block 47 | EBI2 antag conf 58 | EBI2 ag inactive | bGal cs inactive
COc1ccc(NC(=O)c2cc3ccccc3o2)cn1	EBI2 block 38 | EBI2 antag conf inactive | EBI2 ag inactive | bGal cs inactive
O=C(/C=C/c1cccs1)Nc1ccc(N2CCOCC2)c(S(=O)(=O)Nc2ccccc2Cl)c1	none
O=C(c1ccccc1)N1CCN(C(=O)c2cc3ccccc3o2)CC1	EBI2 block 70 | EBI2 antag conf 55 | EBI2 ag inactive | bGal cs inactive
O=C1NC(=S)NC1=Cc1ccc(Cl)cc1Cl	none
COc1ccccc1C(=O)NC(=O)COc1ccc(Cl)cc1Cl	none
CC(=O)Nc1cccc(-c2cc(NC=O)c3ncc(-c4cccc(C(C)=O)c4)n3c2)c1	EBI2 block 54 (no result: GRIN3A LBD mod) | EBI2 antag conf inactive | EBI2 ag inactive | bGal cs inactive
O=C(Oc1ccc(Cl)c2cccnc12)c1cccc([N+](=O)[O-])c1	EBI2 block 54 | EBI2 antag conf inactive | EBI2 ag inactive | bGal cs inactive
CCCC(=O)N1CCC1(C)C(=O)Nc1ccc2nc(C)ccc2c1 (centres undefined)	none (no result: GRIN3A LBD mod)
Cc1oc(-c2ccc(Cl)cc2)cc1C(=O)NC1CCN(Cc2ccccc2)CC1	EBI2 block 41 | EBI2 antag conf inactive | EBI2 ag inactive | bGal cs inactive
CCOC(=O)c1ccc(S(=O)(=O)N2CCN(C(=O)c3cc4ccccc4o3)CC2)cc1	EBI2 block 91 | EBI2 antag conf 59 | EBI2 ag inactive | bGal cs inactive
CCN(CC)c1ccc(/C=C2/C(=O)ON=C2C)cc1	none
COC(=O)c1ccc(-n2cc(-c3ccc(OC)cc3)[nH]c2=S)cc1	EBI2 block 74 | EBI2 antag conf 60 | EBI2 ag inactive | bGal cs inactive
Nc1ccn([C@@H]2O[C@H](CNCc3ccc(N4CCNCC4)cc3)[C@@H](O)[C@H]2O)c(=O)n1	none (no result: GRIN3A LBD mod)
O=c1[nH][nH]c(C(F)(F)F)c1C=NCc1cccc(Cl)c1	none
COc1ccc2[nH]c(C(=O)Nc3ccc(C)c(F)c3)cc2c1	none
COc1ccc(C2SCCN2C(=S)Nc2ccc(Cl)cc2)cc1 (centres undefined)	none
Cc1ccc2ccc(C#N)cc2c1O	none (no result: GRIN3A LBD mod)
COc1ccc(N2CCN(C(=O)CCC(=O)N3CCOc4ccc(Cl)cc43)CC2)cc1	none
C/C(=N\Nc1nc2ccccc2[nH]1)c1ccc(C)o1	none
O=C(COc1cc(F)ccc1[N+](=O)[O-])Nc1cc(S(=O)(=O)N2CCCC2)ccc1Cl	none
CCOc1ccc(C(=O)N2CCC(C(=O)c3ccc4c(c3)OCCO4)CC2)cc1	EBI2 block 81 | EBI2 antag conf 56 | EBI2 ag inactive | bGal cs inactive
COc1ccc(-n2cc(-c3ccc(Cl)cc3)[nH]c2=S)cc1	EBI2 block 91 | EBI2 antag conf 72 | EBI2 ag inactive | bGal cs inactive
COc1ccc(C(=O)N2CCC(C(=O)c3ccc(F)cc3)CC2)cc1	EBI2 block 59 | EBI2 antag conf inactive | EBI2 ag inactive | bGal cs inactive
O=[N+]([O-])c1cc(-c2cnc3ccccc3n2)ccc1Oc1ccc(Br)cc1	EBI2 block 46 | EBI2 antag conf inactive | EBI2 ag inactive | bGal cs inactive
CC1CCc2c(sc3ncnc(NCCCOC(C)C)c23)C1 (centres undefined)	EBI2 block 45 | EBI2 antag conf inactive | EBI2 ag inactive | bGal cs inactive
O=C(Nc1ccc(Cl)cc1F)c1ccc2c(c1)C(=O)N(Cc1ccncc1)C2=O	EBI2 block 51 | EBI2 antag conf inactive | EBI2 ag inactive | bGal cs inactive
O=C(Nc1cccnc1)/C(N=Nc1c(Cl)cccc1Cl)=C(\O)c1ccccc1	EBI2 block 51 | EBI2 antag conf inactive | EBI2 ag inactive | bGal cs inactive
Brc1cccc(Nc2nc(-c3cccnc3)cs2)c1	GRIN3A LBD mod 43, EBI2 block 42 | EBI2 antag conf inactive | EBI2 ag inactive | bGal cs inactive
COc1cc(NC(=S)N2CCN(C)CC2)cc(OC)c1	none
CN(C)S(=O)(=O)c1cccc(NC(=O)COC(=O)c2c[nH]c(=O)[nH]c2=O)c1	none
Cc1cc(Cl)c(S(=O)(=O)N2CCCCCC2)cc1OCC(=O)NC1CCCCC1	none
CS(=O)(=O)Nc1cc2c3c(c1)CCC(=O)N3CCC2	none
O=C(Nc1ccc(NC(=O)c2ccc(Cl)c(S(=O)(=O)N3CCOCC3)c2)cc1)c1ccccc1	none
CC(=O)N1C2=CCCC3CCCCC23c2ccccc21 (centres undefined)	none
CCc1ccc([C@@H]2CC=C(C(=O)O)[C@H](c3ccc(C(C)(C)C)cc3)N2S(=O)(=O)c2ccc(C)cc2)cc1	none
O=C(N/N=C/c1ccccn1)c1cc(-c2ccc(Br)cc2)nc2ccccc12	EBI2 block 76 | EBI2 antag conf 78 | EBI2 ag inactive | bGal cs inactive
C#CCOCCOCCOCCNc1nc(N2CCN(C(=O)[C@H](CCCCN)n3cc(C(N)[C@H](C)CC)nn3)CC2)nc(N2CCN(C(=O)[C@H](CCC(=O)O)n3cc(C(N)[C@H](C)CC)nn3)CC2)n1 (some centres undefined)	none
CCOC(=O)C1=CCN(S(=O)(=O)c2ccccc2Cl)C1c1cccc(C)c1 (centres undefined)	EBI2 block 40 (no result: GRIN3A LBD mod) | EBI2 antag conf inactive | EBI2 ag inactive | bGal cs inactive
CC(=O)c1cccc(N/C=C\C(=O)c2ccc(C)cc2)c1	none

Screens (PubChem)
